According to ChEMBL document CHEMBL1671676, “In vitro activity of nemonoxacin, a novel nonfluorinated quinolone, against 2,440 clinical isolates” (2009):
In brackets after ≈: the same amount, converted by molar mass.

How the values were obtained:
Assay type in all cases: functional
Streptococcus pneumoniae [1] = assay: Antibacterial activity against Streptococcus pneumoniae assessed as percent cumulative susceptible isolates at minimum inhibitory concentration of 32 ug/ml by CLSI broth microdilution method; set-up: scale not given: the % may be the effect or the level left
In short: (§1)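 Clinical isolates tested by CLSI broth microdilution using 96-well panels of doubling drug dilutions in cation-adjusted Mueller-Hinton broth with 5% lysed horse blood. MIC was read from these panels. Panel quality control used CLSI ATCC strains, including S. pneumoniae 49619, S. aureus 29213, E. faecalis 29212 and E. coli 25922. Cumulative percentages of isolates were tabulated at each MIC.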

Pseudomonas aeruginosa [2] = assay: Antibacterial activity against Pseudomonas aeruginosa assessed as percent cumulative susceptible isolates at minimum inhibitory concentration of 0.06 ug/ml by CLSI broth microdilution method; set-up: scale not given: the % may be the effect or the level left
Proteus mirabilis [3] = assay: Antibacterial activity against Proteus mirabilis assessed as percent cumulative susceptible isolates at minimum inhibitory concentration of 0.06 ug/ml by CLSI broth microdilution method; set-up: scale not given: the % may be the effect or the level left
[4] = test system: Staphylococcus epidermidis; assay: Antibacterial activity against methicillin-susceptible Staphylococcus epidermidis assessed as percent cumulative susceptible isolates at minimum inhibitory concentration of 32 ug/ml by CLSI broth microdilution method; set-up: scale not given: the % may be the effect or the level left; in short: as §1
Staphylococcus aureus [5] = assay: Antibacterial activity against community-associated methicillin-resistant Staphylococcus aureus assessed as percent cumulative susceptible isolates at minimum inhibitory concentration of 8 ug/ml by CLSI broth microdilution method; set-up: scale not given: the % may be the effect or the level left; in short: as §1
Enterococcus faecalis [6] = assay: Antibacterial activity against Enterococcus faecalis assessed as percent cumulative susceptible isolates at minimum inhibitory concentration of 32 ug/ml by CLSI broth microdilution method; set-up: scale not given: the % may be the effect or the level left
Enterococcus faecium = assay: Antibacterial activity against Enterococcus faecium by CLSI M7-A7 broth microdilution method
Staphylococcus aureus [7] = assay: Antibacterial activity against non-levofloxacin susceptible Staphylococcus aureus assessed as percent cumulative susceptible isolates at minimum inhibitory concentration of […] by CLSI broth microdilution method; set-up: scale not given: the % may be the effect or the level left
Klebsiella pneumoniae [8] = assay: Antibacterial activity against Klebsiella pneumoniae assessed as percent cumulative susceptible isolates at minimum inhibitory concentration of 8 ug/ml by CLSI broth microdilution method; set-up: scale not given: the % may be the effect or the level left
Escherichia coli [9] = assay: Antibacterial activity against Escherichia coli assessed as percent cumulative susceptible isolates at minimum inhibitory concentration of 2 ug/ml by CLSI broth microdilution method; set-up: scale not given: the % may be the effect or the level left
[10] = test system: Staphylococcus epidermidis; assay: Antibacterial activity against methicillin-susceptible Staphylococcus epidermidis assessed as percent cumulative susceptible isolates at minimum inhibitory concentration of 0.06 ug/ml by CLSI broth microdilution method; set-up: scale not given: the % may be the effect or the level left
Pseudomonas aeruginosa [11] = assay: Antibacterial activity against Pseudomonas aeruginosa assessed as percent cumulative susceptible isolates at minimum inhibitory concentration of 256 ug/ml by CLSI broth microdilution method; set-up: scale not given: the % may be the effect or the level left
[12] = Ratio of fAUC (0 to 24 hrs) in in vitro PK/PD model at 750 mg to MIC for community-associated methicillin-resistant Staphylococcus aureus
Escherichia coli [13] = assay: Antibacterial activity against Escherichia coli assessed as percent cumulative susceptible isolates at minimum inhibitory concentration of 128 ug/ml by CLSI broth microdilution method; set-up: scale not given: the % may be the effect or the level left
Klebsiella pneumoniae [14] = assay: Antibacterial activity against Klebsiella pneumoniae assessed as percent cumulative susceptible isolates at minimum inhibitory concentration of 128 ug/ml by CLSI broth microdilution method; set-up: scale not given: the % may be the effect or the level left
Staphylococcus aureus [15] = assay: Antibacterial activity against hospital-associated methicillin-resistant Staphylococcus aureus assessed as percent cumulative susceptible isolates at minimum inhibitory concentration of 4 ug/ml by CLSI broth microdilution method; set-up: scale not given: the % may be the effect or the level left
Staphylococcus aureus [16] = assay: Antibacterial activity against Levofloxacin-susceptible Staphylococcus aureus assessed as percent cumulative susceptible isolates at minimum inhibitory concentration of 0.06 ug/ml by CLSI broth microdilution method; set-up: scale not given: the % may be the effect or the level left
Pseudomonas aeruginosa [17] = assay: Antibacterial activity against Pseudomonas aeruginosa assessed as percent cumulative susceptible isolates at minimum inhibitory concentration of 128 ug/ml by CLSI broth microdilution method; set-up: scale not given: the % may be the effect or the level left
Staphylococcus aureus [18] = assay: Antibacterial activity against non-levofloxacin susceptible Staphylococcus aureus assessed as percent cumulative susceptible isolates at minimum inhibitory concentration of 8 ug/ml by CLSI broth microdilution method; set-up: scale not given: the % may be the effect or the level left
Proteus mirabilis [19] = assay: Antibacterial activity against Proteus mirabilis assessed as percent cumulative susceptible isolates at minimum inhibitory concentration of […] by CLSI broth microdilution method; set-up: scale not given: the % may be the effect or the level left
Pseudomonas aeruginosa [20] = assay: Antibacterial activity against Pseudomonas aeruginosa assessed as percent cumulative susceptible isolates at minimum inhibitory concentration of 64 ug/ml by CLSI broth microdilution method; set-up: scale not given: the % may be the effect or the level left
Enterococcus faecalis [21] = assay: Antibacterial activity against Enterococcus faecalis assessed as percent cumulative susceptible isolates at minimum inhibitory concentration of 128 ug/ml by CLSI broth microdilution method; set-up: scale not given: the % may be the effect or the level left
Klebsiella pneumoniae [22] = assay: Antibacterial activity against Klebsiella pneumoniae assessed as percent cumulative susceptible isolates at minimum inhibitory concentration of 0.03 ug/ml by CLSI broth microdilution method; set-up: scale not given: the % may be the effect or the level left
Staphylococcus aureus [23] = assay: Antibacterial activity against methicillin-susceptible Staphylococcus aureus assessed as percent cumulative susceptible isolates at minimum inhibitory concentration of […] by CLSI broth microdilution method; set-up: scale not given: the % may be the effect or the level left
Staphylococcus aureus [24] = assay: Antibacterial activity against methicillin-resistant Staphylococcus aureus assessed as percent cumulative susceptible isolates at minimum inhibitory concentration of 0.5 ug/ml by CLSI broth microdilution method; set-up: scale not given: the % may be the effect or the level left
Staphylococcus aureus [25] = assay: Antibacterial activity against hospital-associated methicillin-resistant Staphylococcus aureus assessed as percent cumulative susceptible isolates at minimum inhibitory concentration of 0.06 ug/ml by CLSI broth microdilution method; set-up: scale not given: the % may be the effect or the level left
Acinetobacter baumannii = assay: Antibacterial activity against Acinetobacter baumannii by CLSI M7-A7 broth microdilution method
Streptococcus pneumoniae [26] = assay: Antibacterial activity against Streptococcus pneumoniae assessed as percent cumulative susceptible isolates at minimum inhibitory concentration of <=0.008 ug/ml by CLSI broth microdilution method; set-up: scale not given: the % may be the effect or the level left
[27] = test system: Staphylococcus epidermidis; assay: Antibacterial activity against methicillin-resistant Staphylococcus epidermidis assessed as percent cumulative susceptible isolates at minimum inhibitory concentration of […] by CLSI broth microdilution method; set-up: scale not given: the % may be the effect or the level left
Enterococcus faecalis [28] = assay: Antibacterial activity against Enterococcus faecalis assessed as percent cumulative susceptible isolates at minimum inhibitory concentration of 0.5 ug/ml by CLSI broth microdilution method; set-up: scale not given: the % may be the effect or the level left
Proteus mirabilis [29] = assay: Antibacterial activity against Proteus mirabilis assessed as percent cumulative susceptible isolates at minimum inhibitory concentration of >=[…] by CLSI broth microdilution method; set-up: scale not given: the % may be the effect or the level left
Klebsiella pneumoniae [30] = assay: Antibacterial activity against Klebsiella pneumoniae assessed as percent cumulative susceptible isolates at minimum inhibitory concentration of 64 ug/ml by CLSI broth microdilution method; set-up: scale not given: the % may be the effect or the level left
[31] = Ratio of fAUC (0 to 24 hrs) in in vitro PK/PD model at 750 mg to MIC for penicillin-resistant Streptococcus pneumoniae
Staphylococcus aureus [32] = assay: Antibacterial activity against non-levofloxacin susceptible Staphylococcus aureus assessed as percent cumulative susceptible isolates at minimum inhibitory concentration of 64 ug/ml by CLSI broth microdilution method; set-up: scale not given: the % may be the effect or the level left
Escherichia coli [33] = assay: Antibacterial activity against Escherichia coli assessed as percent cumulative susceptible isolates at minimum inhibitory concentration of 0.03 ug/ml by CLSI broth microdilution method; set-up: scale not given: the % may be the effect or the level left
Staphylococcus aureus [34] = assay: Antibacterial activity against Levofloxacin-susceptible Staphylococcus aureus assessed as percent cumulative susceptible isolates at minimum inhibitory concentration of <=0.008 ug/ml by CLSI broth microdilution method; set-up: scale not given: the % may be the effect or the level left
[35] = test system: Staphylococcus epidermidis; assay: Antibacterial activity against methicillin-susceptible Staphylococcus epidermidis assessed as percent cumulative susceptible isolates at minimum inhibitory concentration of 0.5 ug/ml by CLSI broth microdilution method; set-up: scale not given: the % may be the effect or the level left

C[C@H]1COc2c(N3CCN(C)CC3)c(F)cc3c(=O)c(C(=O)O)cn1c23.C[C@H]1COc2c(N3CCN(C)CC3)c(F)cc3c(=O)c(C(=O)O)cn1c23.O [LEVOFLOXACIN]
Activity (Streptococcus pneumoniae [1]): 100%
Activity (Pseudomonas aeruginosa [2]): 2.2%
Activity (Proteus mirabilis [3]): 33.3%
Activity [4]: 100%
Activity (Staphylococcus aureus [5]): 96%
Activity (Enterococcus faecalis [6]): 100%

COc1c(N2C[C@@H](C)C[C@H](N)C2)ccc2c(=O)c(C(=O)O)cn(C3CC3)c12 [NEMONOXACIN]
MIC90 (Enterococcus faecium): 128 µg/mL (≈ 345 µM)
Activity (Staphylococcus aureus [7]): 8.9%
Activity (Klebsiella pneumoniae [8]): 95%
Activity (Escherichia coli [9]): 75.5%
Activity [10]: 58.1%
Activity (Pseudomonas aeruginosa [11]): 99.3%
RatioAUC/MIC [12]: 98
Activity (Escherichia coli [13]): 99.3%
Activity (Klebsiella pneumoniae [14]): 100%
Activity (Staphylococcus aureus [15]): 57.6%
Activity (Staphylococcus aureus [16]): 97.1%
Activity (Pseudomonas aeruginosa [17]): 97.8%
Activity (Staphylococcus aureus [18]): 76.2%
Activity (Proteus mirabilis [19]): 24.2%
Activity (Pseudomonas aeruginosa [20]): 95.6%
Activity (Enterococcus faecalis [21]): 100%
Activity (Klebsiella pneumoniae [22]): 1%
Activity (Staphylococcus aureus [23]): 30.5%
Activity (Staphylococcus aureus [24]): 24.4%
Activity (Staphylococcus aureus [25]): 3%
MIC90 (Acinetobacter baumannii): 1 µg/mL (≈ 2.69 µM)
Activity (Streptococcus pneumoniae [26]): 19.2%
Activity [27]: 11.1%
Activity (Enterococcus faecalis [28]): 70.4%
Activity (Proteus mirabilis [29]): 100%
Activity (Klebsiella pneumoniae [30]): 98.5%
RatioAUC/MIC [31]: > 393
Activity (Staphylococcus aureus [32]): 100%
Activity (Escherichia coli [33]): 1.5%
Activity (Staphylococcus aureus [34]): 5.9%
Activity [35]: 93%
